# Experimental data taken from paper PMC8590456 (Nature chemical biology, 2021).
# How the values were obtained:
# Jurkat and MOLT4 cells = test: Cell cycle analysis by FACS; type: cell-based, Human; details: 24 h, BSJ-4-116 50 nM, BSJ-4-116NC 100 nM
# Outline: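 Jurkat or MOLT4 cells (0.5×10^6) were treated 24 h. They were fixed in ice-cold 70% ethanol at −20 °C, treated with RNase A (0.5 mg/ml), stained with propidium iodide (50 µg/ml) and analysed by flow cytometry. […] is given as mean ± s.d. of n=2 biologically independent samples, representative of 2 experiments.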
# Cyclin K = test: Immunoblot of Cyclin K protein level in Jurkat cells; type: cell-based, Human; details: 6 h
# CDK12 I733V/Cyclin K = CDK12 I733V/Cyclin K (Homo sapiens, UniProt Q9NYV4, I733V); test: 32P-labeled ATP mutated CDK12 kinase assay; type: biochemical; details: recombinant I733V CDK12 vs wild type
# Outline: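 GST-CDK12 (714–1063) I733V (site-directed mutagenesis) and GST-cyclin K (1–267) were co-expressed with yeast CAK in Sf9 cells for 72 h. Purification was by GST affinity, TEV tag cleavage and size exclusion. The 0.2 μM complex was preincubated with varying compound concentrations for 5 min at 30 °C. Substrate and 0.2 mM [γ-32P]-ATP were added for 15 min at 30 °C. The reaction was stopped with 50 mM EDTA, spotted onto nitrocellulose, washed in phosphoric acid and scintillation-counted.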
# Jurkat cells = test: 3' poly; type: cell-based, Human; details: 8 h
# Outline: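 Poly(A) 3'-end libraries were sequenced. Metagene profiles of normalised reads span gene bodies ±2 kb, with sense and antisense reads shown separately. Differential expression used 3' UTR-associated poly(A)-site counts summed per gene. Intronic versus 3' UTR poly(A) usage was compared by odds ratio for transcripts with TPM > 1.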
# CDK13 = CDK13 (Homo sapiens, UniProt Q14004); test: Immunoblot of CDK13 protein level in Jurkat cells; type: cell-based; details: 6 h, indicated concentrations
# Sequence of CDK13 (Q14004 whole entry): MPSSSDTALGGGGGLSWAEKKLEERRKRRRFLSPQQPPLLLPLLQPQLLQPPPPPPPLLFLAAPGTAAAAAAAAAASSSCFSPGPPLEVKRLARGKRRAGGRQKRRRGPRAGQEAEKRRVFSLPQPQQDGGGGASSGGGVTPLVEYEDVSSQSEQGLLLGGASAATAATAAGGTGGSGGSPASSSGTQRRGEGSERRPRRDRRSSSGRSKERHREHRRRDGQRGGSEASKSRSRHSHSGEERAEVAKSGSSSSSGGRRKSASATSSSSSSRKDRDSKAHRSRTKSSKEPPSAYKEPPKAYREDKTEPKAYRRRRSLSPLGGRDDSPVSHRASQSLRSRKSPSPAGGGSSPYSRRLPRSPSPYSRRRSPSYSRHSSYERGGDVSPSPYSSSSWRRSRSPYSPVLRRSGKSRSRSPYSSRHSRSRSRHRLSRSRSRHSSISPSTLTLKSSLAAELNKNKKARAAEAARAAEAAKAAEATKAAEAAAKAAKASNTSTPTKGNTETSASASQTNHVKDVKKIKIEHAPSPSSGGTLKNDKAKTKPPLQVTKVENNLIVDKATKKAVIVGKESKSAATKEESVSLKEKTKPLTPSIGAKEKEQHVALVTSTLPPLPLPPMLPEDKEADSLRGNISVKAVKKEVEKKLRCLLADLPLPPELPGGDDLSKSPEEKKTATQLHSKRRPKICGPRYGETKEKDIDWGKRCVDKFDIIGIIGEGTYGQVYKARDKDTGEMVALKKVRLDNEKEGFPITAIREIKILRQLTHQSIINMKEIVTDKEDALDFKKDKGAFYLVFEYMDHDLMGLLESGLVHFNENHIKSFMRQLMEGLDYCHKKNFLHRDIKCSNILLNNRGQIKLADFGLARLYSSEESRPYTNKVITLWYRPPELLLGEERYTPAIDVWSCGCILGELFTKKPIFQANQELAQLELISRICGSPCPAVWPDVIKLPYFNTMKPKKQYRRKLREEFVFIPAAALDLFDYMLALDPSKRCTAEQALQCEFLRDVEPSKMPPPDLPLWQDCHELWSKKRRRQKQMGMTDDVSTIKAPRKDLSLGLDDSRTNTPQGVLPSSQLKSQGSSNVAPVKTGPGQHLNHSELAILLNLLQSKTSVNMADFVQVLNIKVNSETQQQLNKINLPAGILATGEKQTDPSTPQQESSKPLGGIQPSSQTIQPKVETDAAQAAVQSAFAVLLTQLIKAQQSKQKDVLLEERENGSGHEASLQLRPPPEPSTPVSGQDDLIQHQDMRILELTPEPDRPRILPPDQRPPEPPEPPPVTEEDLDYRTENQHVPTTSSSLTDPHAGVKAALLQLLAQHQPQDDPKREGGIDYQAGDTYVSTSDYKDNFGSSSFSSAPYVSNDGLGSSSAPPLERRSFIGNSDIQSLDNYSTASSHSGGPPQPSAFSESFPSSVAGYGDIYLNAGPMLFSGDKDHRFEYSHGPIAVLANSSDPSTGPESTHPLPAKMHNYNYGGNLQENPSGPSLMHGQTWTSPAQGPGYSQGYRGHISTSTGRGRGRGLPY
# Sequence of CDK13 (O75909 whole entry partner): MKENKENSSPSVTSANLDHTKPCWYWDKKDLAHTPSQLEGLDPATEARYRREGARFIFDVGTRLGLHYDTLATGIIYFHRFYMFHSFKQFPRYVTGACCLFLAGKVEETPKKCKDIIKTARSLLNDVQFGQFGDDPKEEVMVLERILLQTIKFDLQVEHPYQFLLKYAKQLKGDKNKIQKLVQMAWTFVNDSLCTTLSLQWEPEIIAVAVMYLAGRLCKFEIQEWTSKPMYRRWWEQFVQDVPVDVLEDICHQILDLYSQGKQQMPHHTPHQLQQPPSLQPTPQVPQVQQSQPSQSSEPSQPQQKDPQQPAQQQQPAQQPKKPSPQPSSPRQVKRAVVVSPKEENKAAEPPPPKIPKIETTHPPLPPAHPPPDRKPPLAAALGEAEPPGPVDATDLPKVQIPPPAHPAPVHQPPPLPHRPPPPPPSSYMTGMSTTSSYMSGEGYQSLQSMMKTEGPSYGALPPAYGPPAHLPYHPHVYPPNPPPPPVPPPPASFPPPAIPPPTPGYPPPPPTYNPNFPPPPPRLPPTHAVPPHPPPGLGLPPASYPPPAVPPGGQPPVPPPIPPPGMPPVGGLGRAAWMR
# Outline: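 Jurkat cells were treated 6 h with DMSO or CDK12 degraders at the indicated concentrations in a preliminary screen. Lysis was in NP40 buffer with protease and phosphatase inhibitors plus 1 mM PMSF. Immunoblots for CDK12, CDK13 and β-actin were imaged on an infrared scanner.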
# [1] = test system: CRBN−/− cells (Jurkat and MOLT4); test: 3-day growth rate inhibition; type: cell-based, Human; details: 72 h
# Outline: (§1)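 Cells were kept in RPMI 1640 with 10% FBS at 37 °C and 5% CO2, then plated at 6×10^3 cells/well for 24 h. Time 0 was read, then cells were dosed 10 nM–10 μM for 72 h. Viable cells were read by CellTiter-Glo luminescence. GR values, GR50 and GRmax were calculated from time-0 and 72-h data, with growth relative to DMSO. Mean ± s.d., n=3 biologically independent samples, representative of 2 experiments.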
# CDK9 = CDK9 (Homo sapiens, UniProt P50750+Q96SW2); test: Immunoblot of CDK9 in parental and resistant cells; type: cell-based; details: parental and resistant Jurkat and MOLT4 cells, 250 nM, 8 h
# Sequence of CDK9 (P50750 whole entry): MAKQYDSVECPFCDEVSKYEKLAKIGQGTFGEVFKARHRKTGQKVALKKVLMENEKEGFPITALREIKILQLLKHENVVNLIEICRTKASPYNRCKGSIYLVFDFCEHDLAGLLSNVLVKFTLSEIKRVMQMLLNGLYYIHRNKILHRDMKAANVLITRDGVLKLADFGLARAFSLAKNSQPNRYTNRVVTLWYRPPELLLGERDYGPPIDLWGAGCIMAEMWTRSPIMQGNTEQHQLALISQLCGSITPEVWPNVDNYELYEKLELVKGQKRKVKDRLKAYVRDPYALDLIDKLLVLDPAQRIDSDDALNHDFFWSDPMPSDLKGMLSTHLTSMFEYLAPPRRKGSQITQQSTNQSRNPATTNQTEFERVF
# Sequence of CDK9 (O60563 whole entry partner): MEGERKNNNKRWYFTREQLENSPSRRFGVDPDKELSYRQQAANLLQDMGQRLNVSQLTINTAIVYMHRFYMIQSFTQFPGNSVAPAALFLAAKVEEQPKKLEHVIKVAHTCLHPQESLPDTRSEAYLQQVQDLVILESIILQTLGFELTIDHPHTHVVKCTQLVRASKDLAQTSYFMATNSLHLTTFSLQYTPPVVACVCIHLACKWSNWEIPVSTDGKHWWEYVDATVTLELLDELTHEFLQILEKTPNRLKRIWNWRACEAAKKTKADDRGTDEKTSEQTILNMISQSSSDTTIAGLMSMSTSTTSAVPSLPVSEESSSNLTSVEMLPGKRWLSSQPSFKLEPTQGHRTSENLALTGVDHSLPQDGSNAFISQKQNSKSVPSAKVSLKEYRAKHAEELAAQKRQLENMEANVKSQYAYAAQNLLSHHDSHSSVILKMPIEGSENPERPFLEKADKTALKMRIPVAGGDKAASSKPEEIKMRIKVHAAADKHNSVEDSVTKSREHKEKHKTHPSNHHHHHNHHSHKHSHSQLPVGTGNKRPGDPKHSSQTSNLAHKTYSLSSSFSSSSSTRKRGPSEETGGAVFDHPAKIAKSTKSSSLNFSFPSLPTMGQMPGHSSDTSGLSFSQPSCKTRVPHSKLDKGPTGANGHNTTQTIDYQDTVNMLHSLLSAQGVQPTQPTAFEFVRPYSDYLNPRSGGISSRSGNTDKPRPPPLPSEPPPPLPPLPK
# Sequence of CDK9 (Q96SW2 whole entry): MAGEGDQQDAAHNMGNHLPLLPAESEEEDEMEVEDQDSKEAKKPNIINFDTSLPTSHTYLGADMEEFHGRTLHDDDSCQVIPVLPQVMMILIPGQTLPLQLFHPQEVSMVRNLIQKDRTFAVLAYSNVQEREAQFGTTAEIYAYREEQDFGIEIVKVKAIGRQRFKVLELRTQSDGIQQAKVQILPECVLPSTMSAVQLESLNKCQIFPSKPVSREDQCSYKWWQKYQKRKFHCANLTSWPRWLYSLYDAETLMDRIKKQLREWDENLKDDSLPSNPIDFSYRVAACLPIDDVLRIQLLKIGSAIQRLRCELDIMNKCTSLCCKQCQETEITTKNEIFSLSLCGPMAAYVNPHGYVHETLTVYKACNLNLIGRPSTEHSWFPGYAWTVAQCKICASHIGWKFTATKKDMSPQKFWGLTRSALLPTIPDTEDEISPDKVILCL
# Sequence of CDK9 (Q16531 whole entry partner): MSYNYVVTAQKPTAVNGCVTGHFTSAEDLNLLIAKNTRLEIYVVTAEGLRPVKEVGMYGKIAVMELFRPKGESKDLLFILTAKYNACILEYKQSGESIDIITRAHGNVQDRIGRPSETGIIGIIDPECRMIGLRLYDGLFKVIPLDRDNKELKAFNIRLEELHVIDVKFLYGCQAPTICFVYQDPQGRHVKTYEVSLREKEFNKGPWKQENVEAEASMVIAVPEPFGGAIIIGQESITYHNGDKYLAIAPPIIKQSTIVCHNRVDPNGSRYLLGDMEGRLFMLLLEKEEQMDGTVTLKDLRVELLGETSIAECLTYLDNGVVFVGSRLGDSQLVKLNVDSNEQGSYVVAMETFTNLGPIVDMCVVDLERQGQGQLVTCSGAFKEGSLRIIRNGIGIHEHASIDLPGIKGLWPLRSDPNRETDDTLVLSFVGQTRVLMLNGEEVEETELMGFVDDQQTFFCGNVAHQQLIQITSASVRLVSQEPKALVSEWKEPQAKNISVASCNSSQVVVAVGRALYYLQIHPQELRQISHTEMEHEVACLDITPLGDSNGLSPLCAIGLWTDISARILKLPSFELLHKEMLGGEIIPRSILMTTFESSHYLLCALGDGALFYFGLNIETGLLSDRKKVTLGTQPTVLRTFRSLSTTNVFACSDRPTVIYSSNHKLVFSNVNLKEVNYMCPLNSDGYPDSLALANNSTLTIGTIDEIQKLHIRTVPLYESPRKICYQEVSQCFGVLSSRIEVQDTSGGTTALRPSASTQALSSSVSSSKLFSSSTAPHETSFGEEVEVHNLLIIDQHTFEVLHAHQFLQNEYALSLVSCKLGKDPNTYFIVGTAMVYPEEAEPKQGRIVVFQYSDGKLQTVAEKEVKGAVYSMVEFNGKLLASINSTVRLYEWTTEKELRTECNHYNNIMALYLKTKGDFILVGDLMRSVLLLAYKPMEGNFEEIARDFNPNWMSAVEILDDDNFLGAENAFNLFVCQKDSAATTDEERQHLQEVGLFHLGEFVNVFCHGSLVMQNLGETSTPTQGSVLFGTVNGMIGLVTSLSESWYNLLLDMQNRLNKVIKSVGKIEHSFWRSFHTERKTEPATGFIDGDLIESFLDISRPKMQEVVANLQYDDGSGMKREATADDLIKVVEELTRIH
# Outline: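 Parental and resistant Jurkat and MOLT4 cells were treated 8 h with DMSO, CDK12 degraders or a CDK9 degrader (250 nM). Lysis was in NP40 buffer with protease and phosphatase inhibitors plus 1 mM PMSF. Immunoblots for CDK12 and CDK9, with GAPDH loading control, were imaged on an infrared scanner. Representative of n=2 independent experiments.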
# [2] = test system: wild-type T-ALL cell lines (Jurkat and MOLT4); test: 3-day growth rate inhibition; type: cell-based, Human; details: GR assay, 72 h
# Outline: as §1
effect of I733V on binding affinity in in vitro kinase assay (CDK12 I733V/Cyclin K),sensitivity of resistant cells to CDK9 degrader (CDK9),SMILES,cell cycle distribution (Jurkat and MOLT4 cells),Cyclin K protein level (Cyclin K),annotated terminal or 3' poly(A) sites (metagene analysis) (Jurkat cells),"downregulated transcripts (Jurkat cells; BSJ-4-116 50 nM, THZ531 250 nM, FDR <= 0.01)",CDK13 protein level (CDK13),sensitivity of CRBN−/− cells in GR assay [1],genes differentially expressed vs DMSO control cells (Jurkat cells; 50 nM),fold less potent than BSJ-4-116 [2]
loss of binding affinity,–,CN(C)C/C=C/C(=O)Nc1ccc(C(=O)N2CCC[C@@H](Nc3ncc(Cl)c(-c4c[nH]c5ccccc45)n3)C2)cc1 [THZ531],accumulation of G2/M cells,no effect,significant loss,7050,no effect,responding similarly,–,–
–,remained equally sensitive,CC(C)(C)c1cnc(CSc2cnc(NC(=O)C3CCN(CC(=O)NCCOCCOCCOCCNc4cccc5c4C(=O)N(C4CCC(=O)NC4=O)C5=O)CC3)s2)o1 (stereo not shown) [THAL-SNS-032],–,–,–,–,–,–,–,–
–,–,CC(C)S(=O)(=O)c1ccccc1Nc1nc(N[C@@H]2CCCN(CCCCCCCNC(=O)COc3cccc4c3C(=O)N(C3CCC(=O)N(C)C3=O)C4=O)C2)ncc1Cl (stereo partly shown) [BSJ-4-116NC],–,no effect,–,–,no effect,responding similarly,1 gene,10 fold
